The source made the active and inactive calls. The calls are words filed in the database; no cut-off is given here.
Experiments:
[1] = tested on: Yarrowia lipolytica; test: Antifungal activity against Yarrowia lipolytica assessed as zone of inhibition at 5 uL and 28 degC after 36 hrs by disk diffusion method; format: functional
In short: (§1)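 Agar disc diffusion with the test compound applied as a 1% (w/v) DMSO solution. Yeasts were grown on AC agar and Aspergillus niger on potato dextrose broth agar, each strain spread evenly. Plates were covered and kept 36 h at 28 °C, and the inhibition zone diameter was read in mm. Clotrimazole served as reference.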

[2] = tested on: MCF7; test: Growth inhibition of human MCF7 cells assessed as cell growth at 10^-5 M after 48 hrs by sulforhodamine B assay; format: functional; details: MCF7, 48 h, read-out: Activity
In short: (§2)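 NCI-60 single high-dose screen run under the NCI protocol. Cells were incubated with compound at 10^-5 M for 48 h. The end point was determined by sulforhodamine B protein staining. Results are reported as percent growth of treated cells relative to untreated control cells.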

[3] = tested on: SNB-19; test: Growth inhibition of human SNB19 cells assessed as cell growth at 10^-5 M after 48 hrs by sulforhodamine B assay; format: functional; details: SNB-19, 48 h, read-out: Activity
In short: (§3)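 NCI 60-cell panel single-dose screen under the NCI protocol. Cells are exposed to compound at one concentration (10^-5 M) for 48 h. The end point is protein staining with sulforhodamine B. Each line is reported as percent growth of treated cells relative to untreated control cells.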

[4] = tested on: NCI-H460; test: Growth inhibition of human NCI-H460 cells assessed as cell growth at 10^-5 M after 48 hrs by sulforhodamine B assay; format: functional; details: NCI-H460, 48 h, read-out: Activity; in short: as §2
[5] = tested on: CAKI-1; test: Growth inhibition of human Caki1 cells assessed as cell growth at 10^-5 M after 48 hrs by sulforhodamine B assay; format: functional; details: CAKI-1, 48 h, read-out: Activity
In short: (§4)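 NCI 60-cell panel single high-dose screen: compound applied at 10^-5 M for 48 h, endpoint by sulforhodamine B protein-binding dye. Values reported as growth percent of treated cells relative to untreated control cells.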

[6] = tested on: UACC-257; test: Growth inhibition of human UACC257 cells assessed as cell growth at 10^-5 M after 48 hrs by sulforhodamine B assay; format: functional; details: UACC-257, 48 h, read-out: Activity; in short: as §3
[7] = tested on: Staphylococcus equorum; test: Antibacterial activity against Staphylococcus equorum assessed as zone of inhibition at 5 uL and 32 degC after 36 hrs at by disk diffusion method; format: functional
In short: (§5)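 Disc diffusion on AC agar, each strain spread evenly over the medium; test compounds given as 1% (w/v) DMSO solutions. Plates covered and incubated 36 h at 32 °C, then the diameter of the zone of inhibited growth measured in mm. Tetracycline served as antibacterial reference.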

[8] = tested on: BT-549; test: Growth inhibition of human BT549 cells assessed as cell growth at 10^-5 M after 48 hrs by sulforhodamine B assay; format: functional; details: BT-549, 48 h, read-out: Activity; in short: as §4
[9] = tested on: SK-MEL-28; test: Growth inhibition of human SK-MEL-28 cells assessed as cell growth at 10^-5 M after 48 hrs by sulforhodamine B assay; format: functional; details: SK-MEL-28, 48 h, read-out: Activity; in short: as §2
[10] = tested on: KM12; test: Growth inhibition of human KM12 cells assessed as cell growth at 10^-5 M after 48 hrs by sulforhodamine B assay; format: functional; details: KM12, 48 h, read-out: Activity; in short: as §4
[11] = tested on: HCT-15; test: Growth inhibition of human HCT15 cells assessed as cell growth at 10^-5 M after 48 hrs by sulforhodamine B assay; format: functional; details: HCT-15, 48 h, read-out: Activity; in short: as §4
[12] = tested on: DU-145; test: Growth inhibition of human DU145 cells assessed as cell growth at 10^-5 M after 48 hrs by sulforhodamine B assay; format: functional; details: DU-145, 48 h, read-out: Activity; in short: as §4
[13] = tested on: OVCAR-4; test: Growth inhibition of human OVCAR4 cells assessed as cell growth at 10^-5 M after 48 hrs by sulforhodamine B assay; format: functional; details: OVCAR-4, 48 h, read-out: Activity; in short: as §2
[14] = tested on: RPMI-8226; test: Growth inhibition of human RPMI8226 cells assessed as cell growth at 10^-5 M after 48 hrs by sulforhodamine B assay; format: functional; details: RPMI-8226, 48 h, read-out: Activity; in short: as §2
[15] = tested on: Escherichia coli; test: Antibacterial activity against Escherichia coli assessed as zone of inhibition at 5 uL and 32 degC after 36 hrs by disk diffusion method; format: functional; in short: as §5
[16] = tested on: HCT-116; test: Growth inhibition of human HCT116 cells assessed as cell growth at 10^-5 M after 48 hrs by sulforhodamine B assay; format: functional; details: HCT-116, 48 h, read-out: Activity; in short: as §4
[17] = tested on: MOLT-4; test: Growth inhibition of human MOLT4 cells assessed as cell growth at 10^-5 M after 48 hrs by sulforhodamine B assay; format: functional; details: MOLT-4, 48 h, read-out: Activity; in short: as §2
[18] = tested on: Aspergillus niger; test: Antifungal activity against Aspergillus niger assessed as zone of inhibition at 5 uL and 28 degC after 36 hrs by disk diffusion method; format: functional; in short: as §1
[19] = Antifungal activity against Hyphopichia burtonii assessed as zone of inhibition at 5 uL and 28 degC after 36 hrs by disk diffusion method; format: functional; in short: as §1
[20] = tested on: A549; test: Growth inhibition of human A549 cells assessed as cell growth at 10^-5 M after 48 hrs by sulforhodamine B assay; format: functional; details: A549, 48 h, read-out: Activity; in short: as §4
[21] = tested on: SF-539; test: Growth inhibition of human SF539 cells assessed as cell growth at 10^-5 M after 48 hrs by sulforhodamine B assay; format: functional; details: SF-539, 48 h, read-out: Activity; in short: as §2
[22] = tested on: TK-10; test: Growth inhibition of human TK10 cells assessed as cell growth at 10^-5 M after 48 hrs by sulforhodamine B assay; format: functional; details: TK-10, 48 h, read-out: Activity; in short: as §3
[23] = tested on: Streptococcus entericus; test: Antibacterial activity against Streptococcus entericus assessed as zone of inhibition at 5 uL and 32 degC after 36 hrs by disk diffusion method; format: functional; in short: as §5
[24] = tested on: HCC 2998; test: Growth inhibition of human HCC2998 cells assessed as cell growth at 10^-5 M after 48 hrs by sulforhodamine B assay; format: functional; details: HCC 2998, 48 h, read-out: Activity; in short: as §4
[25] = tested on: HL-60; test: Cytotoxicity against human HL60 cells after 24 hrs by MTT assay; format: functional, cell-based; details: HL-60, 24 h
In short: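 HL-60 cells kept in RPMI 1640 with 10% FBS, no antibiotics, 37 °C, humidified 5% CO2. Cells (9 × 10^5 cells/mL) exposed to compound in 96-well plates for 24 h at 37 °C. MTT in PBS (5 mg/mL) added for 2 h, then DMSO, shaken 1 h and read photometrically. IC50 determined; cisplatin reference.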

[26] = tested on: LOX IMVI; test: Growth inhibition of human LOXIMVI cells assessed as cell growth at 10^-5 M after 48 hrs by sulforhodamine B assay; format: functional; details: read-out: Activity; in short: as §4
[27] = tested on: K562; test: Growth inhibition of human K562 cells assessed as cell growth at 10^-5 M after 48 hrs by sulforhodamine B assay; format: functional; details: K562, 48 h, read-out: Activity; in short: as §4
[28] = tested on: SR; test: Growth inhibition of human SR cells assessed as cell growth at 10^-5 M after 48 hrs by sulforhodamine B assay; format: functional; details: read-out: Activity; in short: as §3
[29] = tested on: OVCAR-5; test: Growth inhibition of human OVCAR5 cells assessed as cell growth at 10^-5 M after 48 hrs by sulforhodamine B assay; format: functional; details: OVCAR-5, 48 h, read-out: Activity; in short: as §2

Structure (SMILES) | diameter of the inhibition zone (DIZ) [1] | growth at 10 µM [2] | growth at 10 µM [3] | growth at 10 µM [4] | growth at 10 µM [5] | growth at 10 µM [6] | diameter of the inhibition zone (DIZ) [7] | growth at 10 µM [8] | growth at 10 µM [9] | growth at 10 µM [10] | growth at 10 µM [11] | growth at 10 µM [12] | growth at 10 µM [13] | growth at 10 µM [14] | diameter of the inhibition zone (DIZ) [15] | growth at 10 µM [16] | growth at 10 µM [17] | diameter of the inhibition zone (DIZ) [18] | growth at 10 µM [20] | growth at 10 µM [21] | further results
CC(C)CCC[C@@H](C)[C@H]1CC[C@H]2C3=CCn4c(=O)ccc(=O)n4[C@@H]3CC[C@]12C | 7 mm | -92.5% | -100% | -89.9% | -91.6% | -97.5% | inactive | -30.9% | -100% | -65.5% | -63.7% | -93.7% | -32.4% | -41.5% | inactive | -44.6% | -23.6% | inactive | -79.3% | -96.8% | inhibition zone (IZ) [19]: 10 mm; growth at 10 µM [22]: -83.1%; diameter of the inhibition zone (DIZ) [23]: 7 mm; growth at 10 µM [24]: -100%; IC50 [25]: 0.03 µM; growth at 10 µM [26]: -89.5%; growth at 10 µM [27]: -40%; growth at 10 µM [28]: -34.6%; growth at 10 µM [29]: -84.3%
CC(C)CCC[C@@H](C)[C@H]1CC[C@H]2[C@@H]3CCN4C(=O)CCC(=O)N4[C@@H]3CC[C@]12C | 15 mm | 88.5% | 162% | 107% | 73.5% | 76.2% | 9 mm | 84.7% | 76.4% | 105% | 106% | 100% | 103% | 56.6% | 11 mm | 95% | 87.2% | inactive | 84.1% | 104% | inhibition zone (IZ) [19]: 15 mm; growth at 10 µM [22]: 108%; diameter of the inhibition zone (DIZ) [23]: 10 mm; growth at 10 µM [24]: 86.6%; IC50 [25]: 30 µM; growth at 10 µM [26]: 84.5%; growth at 10 µM [27]: 91%; growth at 10 µM [28]: 79.7%; growth at 10 µM [29]: 91.5%
CC(C)CCC[C@@H](C)[C@H]1CC[C@H]2C3=CC[C@@H]4C(=O)C=CC(=O)[C@@H]4[C@@H]3CC[C@]12C | inactive | 8.65% | 7.34% | 2.88% | -56.3% | 28.7% | inactive | -1.63% | -48.5% | -10.1% | 11.3% | 26.6% | -9.33% | 8.72% | inactive | 3.29% | 10.4% | inactive | 8.75% | 38.2% | diameter of the inhibition zone (DIZ) [19]: inactive; growth at 10 µM [22]: -36.6%; diameter of the inhibition zone (DIZ) [23]: inactive; growth at 10 µM [24]: -75.5%; IC50 [25]: 0.7 µM; growth at 10 µM [26]: -43.4%; growth at 10 µM [27]: 9.94%; growth at 10 µM [28]: 13.2%; growth at 10 µM [29]: 7.74%

Reference: ChEMBL document CHEMBL1806372, “Cytotoxic ring A-modified steroid analogues derived from Grundmann's ketone” (Eur J Med Chem, 2011)
